Source: ChEMBL document CHEMBL4715736, “Identification of anticancer agents based on the thieno[2,3-b]pyridine and 1H-pyrazole molecular scaffolds” (2016)

Key:
Assay type in all cases: functional
Conditions in all cases: read-out: Activity
HL-60(TB) = assay: Growth inhibition of human HL-60(TB) cells assessed as cell growth at 10 uM incubated for 48 hrs by sulforhodamine B assay relative to control
Summary of the method: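 Screened by the NCI Developmental Therapeutics Program on its panel of 60 human tumour cell lines. Compounds were first tested at a single 10 µM dose, and compounds active there went to dose-response curves. Growth is expressed relative to untreated control (100%). GI50 (50% of maximal proliferation inhibition) and TGI (total growth inhibition) were derived from the dose-response data.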

MOLT-4 = assay: Growth inhibition of human MOLT-4 cells assessed as cell growth at 10 uM incubated for 48 hrs by sulforhodamine B assay relative to control
Summary of the method: (§1)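 Submitted to the NCI Developmental Therapeutics Program for the NCI60 human tumour cell line panel. First screen at a single 10 µM concentration. Read-out is growth relative to untreated control cells set at 100%.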

A549 = assay: Growth inhibition of human A549/ATCC cells assessed as cell growth at 10 uM incubated for 48 hrs by sulforhodamine B assay relative to control
Summary of the method: (§2)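 NCI Developmental Therapeutics Program NCI60 panel. Compounds that were active in the 10 µM one-dose screen went on to dose–response testing. Growth at each concentration is expressed relative to untreated control (100%). GI50 (concentration giving 50% of maximal inhibition of proliferation) and TGI (concentration giving total growth inhibition) were derived from the curves.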

HOP-92 = assay: Growth inhibition of human HOP-92 cells assessed as cell growth at 10 uM incubated for 48 hrs by sulforhodamine B assay relative to control; summary of the method: as §1
NCI-H460 = assay: Growth inhibition of human NCI-H460 cells assessed as cell growth at 10 uM incubated for 48 hrs by sulforhodamine B assay relative to control; summary of the method: as §1
COLO 205 = assay: Growth inhibition of human COLO 205 cells assessed as cell growth at 10 uM incubated for 48 hrs by sulforhodamine B assay relative to control; summary of the method: as §2
HCC 2998 = assay: Growth inhibition of human HCC 2998 cells assessed as cell growth at 10 uM incubated for 48 hrs by sulforhodamine B assay relative to control; summary of the method: as §2
HCT-116 = assay: Growth inhibition of human HCT-116 cells assessed as cell growth at 10 uM incubated for 48 hrs by sulforhodamine B assay relative to control; summary of the method: as §1
HCT-15 = assay: Growth inhibition of human HCT-15 cells assessed as cell growth at 10 uM incubated for 48 hrs by sulforhodamine B assay relative to control; summary of the method: as §1
KM12 = assay: Growth inhibition of human KM12 cells assessed as cell growth at 10 uM incubated for 48 hrs by sulforhodamine B assay relative to control; summary of the method: as §1
SF-295 = assay: Growth inhibition of human SF-295 cells assessed as cell growth at 10 uM incubated for 48 hrs by sulforhodamine B assay relative to control
Summary of the method: (§3)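 Run by the NCI Developmental Therapeutics Program as part of its 60-line human tumour panel. Each compound tested at a single 10 µM dose. Growth expressed as % relative to untreated control cells (100%).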

SF-539 = assay: Growth inhibition of human SF-539 cells assessed as cell growth at 10 uM incubated for 48 hrs by sulforhodamine B assay relative to control; summary of the method: as §3
SNB-19 = assay: Growth inhibition of human SNB-19 cells assessed as cell growth at 10 uM incubated for 48 hrs by sulforhodamine B assay relative to control; summary of the method: as §3
U-251 = assay: Growth inhibition of human U-251 cells assessed as cell growth at 10 uM incubated for 48 hrs by sulforhodamine B assay relative to control; summary of the method: as §3
Malme-3M = assay: Growth inhibition of human Malme-3M cells assessed as cell growth at 10 uM incubated for 48 hrs by sulforhodamine B assay relative to control; summary of the method: as §1
M14 = assay: Growth inhibition of human M14 cells assessed as cell growth at 10 uM incubated for 48 hrs by sulforhodamine B assay relative to control; summary of the method: as §1
MDA-MB-435 = assay: Growth inhibition of human MDA-MB-435 cells assessed as cell growth at 10 uM incubated for 48 hrs by sulforhodamine B assay relative to control; summary of the method: as §1
SK-MEL-5 = assay: Growth inhibition of human SK-MEL-5 cells assessed as cell growth at 10 uM incubated for 48 hrs by sulforhodamine B assay relative to control; summary of the method: as §3
OVCAR-3 = assay: Growth inhibition of human OVCAR-3 cells assessed as cell growth at 10 uM incubated for 48 hrs by sulforhodamine B assay relative to control; summary of the method: as §3
OVCAR-4 = assay: Growth inhibition of human OVCAR-4 cells assessed as cell growth at 10 uM incubated for 48 hrs by sulforhodamine B assay relative to control; summary of the method: as §3
OVCAR-8 = assay: Growth inhibition of human OVCAR-8 cells assessed as cell growth at 10 uM incubated for 48 hrs by sulforhodamine B assay relative to control; summary of the method: as §3
NCI/ADR-RES = assay: Growth inhibition of human NCI/ADR-RES cells assessed as cell growth at 10 uM incubated for 48 hrs by sulforhodamine B assay relative to control; summary of the method: as §1
786-0 = assay: Growth inhibition of human 786-0 cells assessed as cell growth at 10 uM incubated for 48 hrs by sulforhodamine B assay relative to control; summary of the method: as §2
A498 = assay: Growth inhibition of human A498 cells assessed as cell growth at 10 uM incubated for 48 hrs by sulforhodamine B assay relative to control; summary of the method: as §2
ACHN = assay: Growth inhibition of human ACHN cells assessed as cell growth at 10 uM incubated for 48 hrs by sulforhodamine B assay relative to control
Summary of the method: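 NCI Developmental Therapeutics Program NCI60 human tumour cell line panel, one-dose primary screen with every compound at 10 µM. Growth is expressed as % of untreated control cells (100%).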

RXF 393 = assay: Growth inhibition of human RXF 393 cells assessed as cell growth at 10 uM incubated for 48 hrs by sulforhodamine B assay relative to control; summary of the method: as §3
SN12C = assay: Growth inhibition of human SN12C cells assessed as cell growth at 10 uM incubated for 48 hrs by sulforhodamine B assay relative to control; summary of the method: as §3
UO-31 = assay: Growth inhibition of human UO-31 cells assessed as cell growth at 10 uM incubated for 48 hrs by sulforhodamine B assay relative to control; summary of the method: as §3
PC-3 = assay: Growth inhibition of human PC-3 cells assessed as cell growth at 10 uM incubated for 48 hrs by sulforhodamine B assay relative to control; summary of the method: as §3
DU-145 = assay: Growth inhibition of human DU-145 cells assessed as cell growth at 10 uM incubated for 48 hrs by sulforhodamine B assay relative to control; summary of the method: as §2
MCF7 = assay: Growth inhibition of human MCF7 cells assessed as cell growth at 10 uM incubated for 48 hrs by sulforhodamine B assay relative to control; summary of the method: as §1
T47D = assay: Growth inhibition of human T47D cells assessed as cell growth at 10 uM incubated for 48 hrs by sulforhodamine B assay relative to control; summary of the method: as §3
MDA-MB-468 = assay: Growth inhibition of human MDA-MB-468 cells assessed as cell growth at 10 uM incubated for 48 hrs by sulforhodamine B assay relative to control; summary of the method: as §1

COc1ccc(S(=O)(=O)n2ccc(-c3ccc(OC(C)C)cc3)n2)cc1 showed a growth at 10 µM (HL-60(TB)) of 90.3%, a growth at 10 µM (MOLT-4) of 86.9% and a growth at 10 µM (A549) of 86%. For the same molecule, the growth at 10 µM (HOP-92) was 75.7%, the growth at 10 µM (NCI-H460) was 84.5% and the growth at 10 µM (COLO 205) was 111%. It also gave a growth at 10 µM (HCC 2998) of 103%, a growth at 10 µM (HCT-116) of 79% and a growth at 10 µM (HCT-15) of 87.6%. It also gave a growth at 10 µM (KM12) of 92%, a growth at 10 µM (SF-295) of 90% and a growth at 10 µM (SF-539) of 97%. It also gave a growth at 10 µM (SNB-19) of 100%, a growth at 10 µM (U-251) of 95.3% and a growth at 10 µM (Malme-3M) of 107%. The growth at 10 µM (M14) was 84.5%, the growth at 10 µM (MDA-MB-435) was 94.6% and the growth at 10 µM (SK-MEL-5) was 91.9%. The growth at 10 µM (OVCAR-3) was 90.4%, the growth at 10 µM (OVCAR-4) was 67.7% and the growth at 10 µM (OVCAR-8) was 94.6%. The growth at 10 µM (NCI/ADR-RES) was 81.3%, the growth at 10 µM (786-0) was 81.1% and the growth at 10 µM (A498) was 48.5%. The growth at 10 µM (ACHN) was 95.8%, the growth at 10 µM (RXF 393) was 100% and the growth at 10 µM (SN12C) was 90.6%. It also gave a growth at 10 µM (UO-31) of 76.4%, a growth at 10 µM (PC-3) of 73.2% and a growth at 10 µM (DU-145) of 94.3%. It also gave a growth at 10 µM (MCF7) of 93.8%, a growth at 10 µM (T47D) of 72.3% and a growth at 10 µM (MDA-MB-468) of 68.7%.

For COc1ccc(-c2ccn(S(=O)(=O)c3ccc(OC)cc3)n2)cc1, the growth at 10 µM (HL-60(TB)) was 99.4%, the growth at 10 µM (MOLT-4) was 73.2% and the growth at 10 µM (A549) was 88.3%. For the same molecule, the growth at 10 µM (HOP-92) was 38.8%, the growth at 10 µM (NCI-H460) was 75% and the growth at 10 µM (COLO 205) was 118%. For the same molecule, the growth at 10 µM (HCC 2998) was 88.1%, the growth at 10 µM (HCT-116) was 60.3% and the growth at 10 µM (HCT-15) was 83%. The growth at 10 µM (KM12) was 88.4%, the growth at 10 µM (SF-295) was 72.7% and the growth at 10 µM (SF-539) was 87.3%. For the same molecule, the growth at 10 µM (SNB-19) was 96.8%, the growth at 10 µM (U-251) was 86.6% and the growth at 10 µM (Malme-3M) was 112%. The growth at 10 µM (M14) was 74%, the growth at 10 µM (MDA-MB-435) was 88.4% and the growth at 10 µM (SK-MEL-5) was 79.9%. It also gave a growth at 10 µM (OVCAR-3) of 89.3%, a growth at 10 µM (OVCAR-4) of 63% and a growth at 10 µM (OVCAR-8) of 89.2%. The growth at 10 µM (NCI/ADR-RES) was 88.4%, the growth at 10 µM (786-0) was 80.2% and the growth at 10 µM (A498) was 50.2%. It also gave a growth at 10 µM (ACHN) of 90.6%, a growth at 10 µM (RXF 393) of 88.7% and a growth at 10 µM (SN12C) of 92.4%. For the same molecule, the growth at 10 µM (UO-31) was 72%, the growth at 10 µM (PC-3) was 65.8% and the growth at 10 µM (DU-145) was 93.9%. The growth at 10 µM (MCF7) was 97.9%, the growth at 10 µM (T47D) was 58.8% and the growth at 10 µM (MDA-MB-468) was 59.3%.

CCc1cccc(C)c1NC(=O)c1sc2nc3c(cc2c1N)C(=O)CCC3 showed a growth at 10 µM (HL-60(TB)) of -30%, a growth at 10 µM (MOLT-4) of 17.9% and a growth at 10 µM (A549) of 22.9%. It also gave a growth at 10 µM (HOP-92) of 30%, a growth at 10 µM (NCI-H460) of 4% and a growth at 10 µM (COLO 205) of -58%. The growth at 10 µM (HCC 2998) was 10.2%, the growth at 10 µM (HCT-116) was 17% and the growth at 10 µM (HCT-15) was 16%. For the same molecule, the growth at 10 µM (KM12) was 14%, the growth at 10 µM (SF-295) was 2% and the growth at 10 µM (SF-539) was -27%. The growth at 10 µM (SNB-19) was 42%, the growth at 10 µM (U-251) was 2.81% and the growth at 10 µM (Malme-3M) was 48%. The growth at 10 µM (M14) was 7%, the growth at 10 µM (MDA-MB-435) was -36% and the growth at 10 µM (SK-MEL-5) was -10%. It also gave a growth at 10 µM (OVCAR-3) of -26%, a growth at 10 µM (OVCAR-4) of 28% and a growth at 10 µM (OVCAR-8) of 20%. For the same molecule, the growth at 10 µM (NCI/ADR-RES) was -3%, the growth at 10 µM (786-0) was 28% and the growth at 10 µM (A498) was -13%. For the same molecule, the growth at 10 µM (ACHN) was 22%, the growth at 10 µM (RXF 393) was 4% and the growth at 10 µM (SN12C) was 30%. For the same molecule, the growth at 10 µM (UO-31) was 29%, the growth at 10 µM (PC-3) was 23.3% and the growth at 10 µM (DU-145) was 14.2%. For the same molecule, the growth at 10 µM (MCF7) was 13%, the growth at 10 µM (T47D) was 24.4% and the growth at 10 µM (MDA-MB-468) was 9%.
